# Data: ChEMBL document CHEMBL3763127, “Design, synthesis and biological evaluation of novel asperphenamate derivatives” (Eur J Med Chem, 2016)
# pIC50: −log10 of the molar value.
# How the values were obtained:
# Format in all cases: functional, cell-based
# [1] = test system: HeLa; experiment: Cytotoxicity against human HeLa cells after 3 days by MTT assay; settings: 72 h
# In short: (§1)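 MCF-7, HeLa and BEL-7402 cells were grown in RPMI 1640 with 10% heat-inactivated FBS, 1 mM glutamine and penicillin/streptomycin at 37 °C under 5% CO2. They were exposed to compound for 3 days, then read by MTT at 570 nm. Viability was taken as treated/control absorbance, and IC50 was derived from it. Values are mean SD of three independent experiments.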
# [2] = Cytotoxicity against human Bel7402 cells after 3 days by MTT assay; settings: Bel-7402, 72 h; in short: as §1
# [3] = test system: MCF7; experiment: Cytotoxicity against human MCF7 cells after 3 days by MTT assay; settings: MCF7, 72 h; in short: as §1
structure (smiles),measurement,setting,value
O=C(N[C@@H](COC(=O)[C@@H](Cc1ccccc1)NC(=O)c1ccco1)Cc1ccccc1)c1ccccc1,pIC50,[1],< 4.00
same,pIC50,[2],< 4.00
same,pIC50,[3],< 4.00
CS(=O)(=O)N[C@@H](Cc1ccccc1)C(=O)OC[C@H](Cc1ccccc1)NC(=O)c1ccccc1,pIC50,[1],4.03
same,pIC50,[2],4.15
same,pIC50,[3],4.12
Cc1ccc(S(=O)(=O)N[C@@H](Cc2ccccc2)C(=O)OC[C@H](Cc2ccccc2)NC(=O)c2ccccc2)cc1,pIC50,[1],4.42
same,pIC50,[2],4.30
same,pIC50,[3],4.21
"O=C(N[C@H](COC(=O)[C@@H](Cc1ccccc1)NC(=O)n1ccnc1)Cc1ccccc1)c1ccccc1 (single isomer, unassigned)",pIC50,[1],4.14
same,pIC50,[2],4.11
same,pIC50,[3],4.18
Cc1ccc(S(=O)(=O)N[C@@H](Cc2ccccc2)C(=O)OC[C@@H](Cc2ccccc2)NC(=O)c2ccccc2)cc1,pIC50,[1],4.38
same,pIC50,[2],4.27
same,pIC50,[3],4.54
O=C(N[C@@H](COC(=O)[C@@H](Cc1ccccc1)NC(=O)n1ccnc1)Cc1ccccc1)c1ccccc1,pIC50,[1],4.10
same,pIC50,[2],4.04
same,pIC50,[3],4.06
O=C(N[C@@H](COC(=O)[C@@H](Cc1ccccc1)NC(=O)c1cccnc1)Cc1ccccc1)c1ccccc1,pIC50,[1],< 4.00
same,pIC50,[2],< 4.00
same,pIC50,[3],< 4.00
O=C(N[C@@H](COC(=O)[C@@H](Cc1ccccc1)NC(=O)c1cccs1)Cc1ccccc1)c1ccccc1,pIC50,[1],< 4.00
same,pIC50,[2],< 4.00
same,pIC50,[3],< 4.00
O=C(N[C@H](COC(=O)[C@@H](Cc1ccccc1)NC(=O)c1cccs1)Cc1ccccc1)c1ccccc1,pIC50,[1],< 4.00
same,pIC50,[2],< 4.00
same,pIC50,[3],< 4.00
"O=C(N[C@H](COC(=O)[C@@H](Cc1ccccc1)NC(=O)c1ccco1)Cc1ccccc1)c1ccccc1 (single isomer, unassigned)",pIC50,[1],< 4.00
same,pIC50,[2],< 4.00
same,pIC50,[3],< 4.00
CS(=O)(=O)N[C@H](Cc1ccccc1)C(=O)OC[C@@H](Cc1ccccc1)NC(=O)c1ccccc1,pIC50,[1],4.19
same,pIC50,[2],4.28
same,pIC50,[3],4.22
"O=C(N[C@H](COC(=O)[C@@H](Cc1ccccc1)NC(=O)c1ccncc1)Cc1ccccc1)c1ccccc1 (single isomer, unassigned)",pIC50,[1],4.47
same,pIC50,[2],4.71
same,pIC50,[3],4.82
"O=C(N[C@@H](COC(=O)[C@H](Cc1ccccc1)NC(=O)n1ccnc1)Cc1ccccc1)c1ccccc1 (single isomer, unassigned)",pIC50,[1],< 4.00
same,pIC50,[2],< 4.00
same,pIC50,[3],< 4.00
Cc1ccc(S(=O)(=O)N[C@H](Cc2ccccc2)C(=O)OC[C@@H](Cc2ccccc2)NC(=O)c2ccccc2)cc1,pIC50,[1],4.50
same,pIC50,[2],4.65
same,pIC50,[3],4.43
O=C(N[C@@H](COC(=O)[C@@H](Cc1ccccc1)NC(=O)n1cncn1)Cc1ccccc1)c1ccccc1,pIC50,[1],4.04
same,pIC50,[2],4.02
same,pIC50,[3],4.05
"O=C(N[C@@H](COC(=O)[C@H](Cc1ccccc1)NC(=O)n1cncn1)Cc1ccccc1)c1ccccc1 (single isomer, unassigned)",pIC50,[1],< 4.00
same,pIC50,[2],< 4.00
same,pIC50,[3],< 4.00
O=C(N[C@@H](COC(=O)[C@H](Cc1ccccc1)NC(=O)c1cccs1)Cc1ccccc1)c1ccccc1,pIC50,[1],< 4.00
same,pIC50,[2],< 4.00
same,pIC50,[3],< 4.00
O=C(N[C@H](COC(=O)[C@H](Cc1ccccc1)NC(=O)n1ccnc1)Cc1ccccc1)c1ccccc1,pIC50,[1],< 4.00
same,pIC50,[2],< 4.00
same,pIC50,[3],< 4.00
O=C(N[C@H](COC(=O)[C@H](Cc1ccccc1)NC(=O)n1cncn1)Cc1ccccc1)c1ccccc1,pIC50,[1],< 4.00
same,pIC50,[2],< 4.00
same,pIC50,[3],< 4.00
O=C(N[C@H](COC(=O)[C@H](Cc1ccccc1)NC(=O)c1cccnc1)Cc1ccccc1)c1ccccc1,pIC50,[1],< 4.00
same,pIC50,[2],< 4.00
same,pIC50,[3],< 4.00
"O=C(N[C@H](COC(=O)[C@@H](Cc1ccccc1)NC(=O)n1cncn1)Cc1ccccc1)c1ccccc1 (single isomer, unassigned)",pIC50,[1],4.10
same,pIC50,[2],4.09
same,pIC50,[3],4.17
"O=C(N[C@@H](COC(=O)[C@H](Cc1ccccc1)NC(=O)c1ccncc1)Cc1ccccc1)c1ccccc1 (single isomer, unassigned)",pIC50,[1],< 4.00
same,pIC50,[2],< 4.00
same,pIC50,[3],4.19
CS(=O)(=O)N[C@H](Cc1ccccc1)C(=O)OC[C@H](Cc1ccccc1)NC(=O)c1ccccc1,pIC50,[1],4.66
same,pIC50,[2],4.43
same,pIC50,[3],4.66
"O=C(N[C@@H](COC(=O)[C@H](Cc1ccccc1)NC(=O)c1ccco1)Cc1ccccc1)c1ccccc1 (single isomer, unassigned)",pIC50,[1],< 4.00
same,pIC50,[2],< 4.00
same,pIC50,[3],< 4.00
O=C(N[C@H](COC(=O)[C@H](Cc1ccccc1)NC(=O)c1cccs1)Cc1ccccc1)c1ccccc1,pIC50,[1],< 4.00
same,pIC50,[2],< 4.00
same,pIC50,[3],< 4.00
"O=C(N[C@@H](COC(=O)[C@H](Cc1ccccc1)NC(=O)c1cccnc1)Cc1ccccc1)c1ccccc1 (single isomer, unassigned)",pIC50,[1],< 4.00
same,pIC50,[2],< 4.00
same,pIC50,[3],< 4.00
O=C(N[C@@H](COC(=O)[C@@H](Cc1ccccc1)NC(=O)c1ccncc1)Cc1ccccc1)c1ccccc1,pIC50,[1],4.05
same,pIC50,[2],4.19
same,pIC50,[3],4.27
"O=C(N[C@H](COC(=O)[C@@H](Cc1ccccc1)NC(=O)c1cccnc1)Cc1ccccc1)c1ccccc1 (single isomer, unassigned)",pIC50,[1],4.60
same,pIC50,[2],4.78
same,pIC50,[3],4.78
O=C(N[C@H](COC(=O)[C@H](Cc1ccccc1)NC(=O)c1ccco1)Cc1ccccc1)c1ccccc1,pIC50,[1],< 4.00
same,pIC50,[2],< 4.00
same,pIC50,[3],< 4.00
CS(=O)(=O)N[C@@H](Cc1ccccc1)C(=O)OC[C@@H](Cc1ccccc1)NC(=O)c1ccccc1,pIC50,[1],< 4.00
same,pIC50,[2],< 4.00
same,pIC50,[3],< 4.00
O=C(N[C@H](COC(=O)[C@H](Cc1ccccc1)NC(=O)c1ccncc1)Cc1ccccc1)c1ccccc1,pIC50,[1],< 4.00
same,pIC50,[2],< 4.00
same,pIC50,[3],< 4.00
